Measurements gathered from unrelated publications.
Protocols differ between the studies behind these lines.
Target: Mitogen-activated protein kinase 8 (MAPK8, Homo sapiens, UniProt P45983)

SMILES | assay | conditions | quantity | result
CN(c1ccnc(CNc2nc(Nc3ccc4c(c3)CC(=O)N4)ncc2C(F)(F)F)n1)S(C)(=O)=O | cell-free assay, competition with immobilised ligand | 1 µM | remaining binding | 65%
COc1cc(-c2cc(-c3ccc(N4CCNCC4)cc3)cnc2C)cc(OC)c1OC | enzyme activity, inhibitor | 1 µM | inhibition | 2%
CN1CCC2(CC1)NC(=O)c1c(c3ccc(Cl)c(Cl)c3n1C)C2C#N (racemic) | thermal stability, DSF | 10 µM | ΔTm | 0 °C
CC1=C(C#N)[C@@H](c2ccc3[nH]nc(C)c3c2)C(C#N)=C(c2ccc(Cl)cc2)N1 | cell-free assay, competition with immobilised ligand | 1 µM | remaining binding | 65.2%
CC(C)(C)C(=O)c1sc(NC2CCCCC2)nc1N | enzyme activity, inhibitor | 10 µM | remaining activity | 98%
Oc1cccc(-c2nc(N3CCOCC3)c3oc4ncccc4c3n2)c1 | enzyme activity, inhibitor | 10 µM | remaining activity | 102%
Nc1nc(Nc2ccccc2)sc1C(=O)c1c(F)cccc1F | enzyme activity, inhibitor | 10 µM | remaining activity | 75%
Cn1c2c(c3ccc(Cl)c(Cl)c31)C(C#N)C1(CCOCC1)NC2=O (centres unmarked) | thermal stability, DSF | 10 µM | ΔTm | -0.1 °C
O=C1Nc2ccc(Cl)cc2C1=Cc1cc(Cl)c(O)c(Cl)c1 | cell-free assay | 0.5 µM | remaining signal | 82.8%
CC(C)(O)[C@H]1CC[C@H](Nc2ccc3ncc(-c4cccc(C(F)(F)F)c4)n3n2)CC1 | enzyme activity, inhibitor | 1 µM | remaining activity | 107%
COc1cc(Nc2cnc(C#N)c(O[C@H](C)CN(C)C)n2)ncc1-c1cnn(C)c1 | enzyme activity, inhibitor, radiometric | 1 µM | remaining activity | 104%
CO[C@@H](C)c1c(Nc2ccc([C@@H](N(C)C(=O)C3CCS(=O)(=O)CC3)C(F)(F)F)cc2)cnc2cc(Cl)nn12 | cell-free assay, competition with immobilised ligand | 1 µM | remaining binding | 69%
Cc1ccc(NC(=O)c2ccc(C)c(C(F)(F)F)c2)cc1C#Cc1nn(C2CCC(O)CC2)c2ncnc(N)c12 (centres unmarked) | cell-free assay | 10 µM | remaining signal | 35%
O=C(Nc1ccc(Oc2ccc(F)cc2)cc1)N1CCc2ncccc2[C@H]1c1ccc(F)cc1 | cell-free assay, competition with immobilised ligand | 1 µM | remaining binding | 91%
CN(C)C1CCN(CC#Cc2nn(C3CCCC3)c3nc(NCc4ccccc4)ncc23)C1 (centres unmarked) | enzyme activity, inhibitor, FRET | 0.1 µM | inhibition | 1%
CCCS(=O)(=O)Nc1ccc(F)c(C(=O)c2c[nH]c3ncc(-c4ccc(Cl)cc4)cc23)c1F | enzyme activity, inhibitor | 1 µM | inhibition | < 10%
Cn1c(=O)n(-c2ccc(C(C)(C)C#N)cc2)c2c3cc(-c4cnc5ccccc5c4)ccc3ncc21 | enzyme activity, inhibitor | 10 µM | remaining activity | 105%
CC(C)(C)c1nc2c(s1)c1nc(N)ncc1c1ccc(NS(=O)(=O)c3c(F)cccc3F)c(F)c12 | enzyme activity, inhibitor, radiometric | 1 µM | remaining activity | 75%

SMILES | assay | conditions | quantity | result
Nc1ncnc2occ(-c3ccc(NC(=O)Nc4cc(C(F)(F)F)ccc4F)cc3)c12 | cell-free assay, inhibitor | 20 µM | remaining signal | 11%
O=C(Nc1cnn(-c2csc(C(=O)NC3COC3)c2)c1)Nc1c(F)cccc1Cl | enzyme activity, inhibitor | 5 µM | remaining activity | 49.1%
CC(=O)C1=C(C)N(c2cccc(C(F)(F)F)c2)C(=O)N[C@@H]1c1ccc(C#N)nc1 | cell-free assay, competition with immobilised ligand | 1 µM | remaining binding | 100%
Cc1sc(C(=O)NC2COC2)cc1-n1cc(NC(=O)Nc2c(F)cccc2Cl)cn1 | enzyme activity, inhibitor | 10 µM | remaining activity | 76.3%
FC(F)(F)Oc1cccc(-c2cnc3ccc(-c4ccncc4)nn23)c1 | enzyme activity, inhibitor, radiometric | 5 µM | activity vs control | 90%
Cn1c2c(c3ccc(Cl)c(Cl)c31)C(C#N)C1(CCCC1)NC2=O (centres unmarked) | thermal stability, DSF | 10 µM | ΔTm | 0.6 °C
CC1=C(C#N)C(c2ccc3c(c2)c(NC(=O)c2ccccc2C)nn3C)C(C#N)=C(C)N1 | cell-free assay, competition with immobilised ligand | 1 µM | remaining binding | 88%
Cc1ccc(C(=O)NCc2ccsc2)cc1C#Cc1cn(C(C)C)c2ncnc(N)c12 | enzyme activity, inhibitor | 1 µM | activity vs control | 103%
Cn1c2c(c3ccc(Cl)c(Cl)c31)C(C#N)C1(CCNCC1)NC2=O (racemic) | thermal stability, DSF | 10 µM | ΔTm | 0.2 °C
N#CC(c1ccnc(NCCc2cccnc2)n1)c1nc2ccccc2s1 (centres unmarked) | enzyme activity, inhibitor | 0.5 µM | remaining activity | 87.6%
CSc1nc(C)c(-c2ccnc(Nc3ccc(N4CCOCC4)cc3)c2)[nH]1 | enzyme activity, inhibitor | 10 µM | inhibition | 88.6%
N#CC1c2c([nH]c3c(Cl)c(Cl)ccc23)C(=O)NC12CCCCC2 (racemic) | thermal stability, DSF | 10 µM | ΔTm | 1.8 °C
COc1ccc2c(c1)O[C@H](c1ccc(OC)c(OC)c1)C[C@@H]2NC(=O)C1(c2ccc3c(c2)OC(F)(F)O3)CC1 | cell-free assay, competition with immobilised ligand | 1 µM | remaining binding | 96%
CNCc1ccc(-c2cc(-c3nc(-c4ccc(S(=O)(=O)C(C)C)cc4)cnc3N)on2)cc1 | enzyme activity, inhibitor | 0.4 µM | inhibition | 6%
O=C1NC(=O)c2cc(Nc3ccc(F)cc3)c(Nc3ccc(F)cc3)cc21 | cell-free assay | 0.5 µM | remaining signal | 91.4%
NS(=O)(=O)c1cc(NC(=O)C2(c3ccccc3Cl)CC2)ccc1Oc1cccc(Cl)c1 | cell-free assay, competition with immobilised ligand | 1 µM | remaining binding | 100%
COc1cc2ncnc(Nc3ccc(Oc4ccccc4)cc3C)c2cc1OC | enzyme activity, inhibitor | 1 µM | inhibition | 1%
